Reference: ChEMBL document CHEMBL1143482, “Insecticidal anthranilic diamides: a new class of potent ryanodine receptor activators” (2005)
Values after ≈ are worked out from the molar mass of the structure shown.

Experiments:
Assay type in all cases: functional
Heliothis virescens = test: Lethal concentration required for 50% mortality in Tobacco budworm
Procedure, shortened: (§1)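 Larvae exposed to multiple test rates, 16 insects per rate. Mortality scored 96 h post-infestation as percent control = (dead/total) × 100. LC50 in ppm, with confidence intervals, from Probit analysis with maximum quasi-likelihood curve fitting.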

Spodoptera frugiperda = test: Lethal concentration required for 50% mortality in Fall armyworm; procedure, shortened: as §1
Periplaneta americana = test: Ability to release internal calcium stores mediated by ryanodine receptor without activation of voltage-gated calcium channel of cockroach in CMT assay
Procedure, shortened: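 Embryonic Periplaneta americana neurons cultured 7–14 days on glass coverslips, loaded 30 min with Fura-2 AM (2 µM) plus 0.02% pluronic acid in saline (mM: NaCl 190, KCl 3.1, CaCl2 9.0, Tris 10.0, pH 7.2). Ratio imaging, 340/380 nm excitation, 510 nm emission, under perfusion. Caffeine 20 mM given first; only caffeine-responsive cells analysed. Test compounds applied 3 min at multiple rates (n ≥ 11).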

| SMILES | LC50 (Heliothis virescens) | LC50 (Spodoptera frugiperda) | CMT (Periplaneta americana) |
| --- | --- | --- | --- |
| CCNC(=O)c1cccc(C)c1NC(=O)c1ccc(C(F)(F)F)cc1C | > 500 µg/mL | 32.8 µg/mL (≈ 90 µM) | – |
| Cc1cccc(C(=O)NC(C)C)c1NC(=O)c1cc(C(F)(F)F)nn1C | 130 µg/mL (≈ 353 µM) | 29.6 µg/mL (≈ 80.4 µM) | 120 µM |
| Cc1cc(C(F)(F)F)ccc1C(=O)Nc1ccccc1C(=O)NC(C)C | > 500 µg/mL | 27.3 µg/mL (≈ 74.9 µM) | 39.3 µM |
| Cc1cc(C(F)(F)F)ccc1C(=O)Nc1cccc(C)c1C(=O)NC(C)C | > 500 µg/mL | 77 µg/mL (≈ 203 µM) | – |
| CNC(=O)c1cccc(C)c1NC(=O)c1ccc(C(F)(F)F)cc1C | > 500 µg/mL | 60.1 µg/mL (≈ 172 µM) | – |
| Cc1cccc(C(=O)NC(C)C)c1NC(=O)c1cnc(C(F)(F)F)nc1C | 102 µg/mL (≈ 269 µM) | 11.6 µg/mL (≈ 30.5 µM) | – |
| Cc1cccc(C(=O)NC(C)C)c1NC(=O)c1cnc(C(F)(F)F)nc1C(C)C | 42.3 µg/mL (≈ 104 µM) | 9.8 µg/mL (≈ 24 µM) | 26.6 µM |
| Cc1cccc(C(=O)NC(C)C)c1NC(=O)c1cc(C(F)(F)F)nn1-c1ccccc1Cl | 3.4 µg/mL (≈ 7.31 µM) | 0.05 µg/mL (≈ 0.108 µM) | 0.2 µM |
| Cc1cccc(C(=O)NC(C)C)c1NC(=O)c1cc(C(F)(F)F)nn1-c1ccccc1 | 354 µg/mL (≈ 822 µM) | 26 µg/mL (≈ 60.4 µM) | – |
| Cc1cccc(C(=O)NC(C)C)c1NC(=O)c1ccc(C(F)(F)F)cc1 | > 500 µg/mL | 16.9 µg/mL (≈ 46.4 µM) | – |
| CCn1nc(C(F)(F)F)cc1C(=O)Nc1c(C)cccc1C(=O)NC(C)C | 158 µg/mL (≈ 413 µM) | 34.8 µg/mL (≈ 91 µM) | – |
| COC(=O)N(C(=O)N1CO[C@@]2(C(=O)OC)Cc3cc(Cl)ccc3C2=N1)c1ccc(OC(F)(F)F)cc1 [INDOXACARB] | 1.5 µg/mL (≈ 2.84 µM) | 0.5 µg/mL (≈ 0.947 µM) | – |
| Cc1cccc(C(=O)NC(C)C)c1NC(=O)c1cc(C(F)(F)F)nn1-c1ccc(Cl)cc1 | > 500 µg/mL | > 500 µg/mL | – |
| CC(C)NC(=O)c1cccc(Cl)c1NC(=O)c1cc(C(F)(F)F)nn1-c1ccccc1Cl | 3 µg/mL (≈ 6.18 µM) | 0.1 µg/mL (≈ 0.206 µM) | 0.3 µM |
| Cc1cccc(C(=O)NC(C)C)c1NC(=O)c1cc(C(F)(F)F)nn1-c1cccc(Cl)c1 | > 500 µg/mL | > 500 µg/mL | – |
| Cc1cccc(C(=O)NC(C)C)c1NC(=O)c1cc(C(F)(F)F)nn1-c1ncccc1Cl | 0.4 µg/mL (≈ 0.859 µM) | 0.1 µg/mL (≈ 0.215 µM) | 0.3 µM |
| Cc1cc(C(F)(F)F)ccc1C(=O)Nc1c(C)cccc1C(=O)NC(C)C | 256 µg/mL (≈ 675 µM) | 20.7 µg/mL (≈ 54.7 µM) | – |
| CCc1nc(C(F)(F)F)ncc1C(=O)Nc1c(C)cccc1C(=O)NC(C)C | 41 µg/mL (≈ 104 µM) | 9 µg/mL (≈ 22.8 µM) | – |
| CC1(C)C(C=C(Cl)Cl)C1C(=O)OC(C#N)c1cccc(Oc2ccccc2)c1 (stereo not drawn) [ALPHA-CYPERMETHRIN] | 13.5 µg/mL (≈ 32.4 µM) | 2.1 µg/mL (≈ 5.04 µM) | – |
| CCc1nc(C(F)(F)F)ccc1C(=O)Nc1c(C)cccc1C(=O)NC(C)C | 77.5 µg/mL (≈ 197 µM) | 9.7 µg/mL (≈ 24.7 µM) | 20.6 µM |
| Cc1cc(Cl)cc(C(=O)NC(C)C)c1NC(=O)c1cc(C(F)(F)F)nn1-c1ncccc1Cl | 0.02 µg/mL (≈ 0.04 µM) | – | 0.1 µM |
| Cc1cccc(C(=O)NC(C)C)c1NC(=O)c1ccc(C(F)(F)F)nc1C | 327 µg/mL (≈ 862 µM) | 20.7 µg/mL (≈ 54.6 µM) | – |
| Cc1cccc(C(=O)NC(C)C)c1NC(=O)c1ccc(C(F)(F)F)nc1C(C)C | 55.5 µg/mL (≈ 136 µM) | 9.6 µg/mL (≈ 23.6 µM) | – |
| Cc1cccc(C(=O)NC(C)C)c1NC(=O)c1cc(C(F)(F)F)nn1C(C)C | 36.4 µg/mL (≈ 91.8 µM) | 11.1 µg/mL (≈ 28 µM) | – |
| CC(C)NC(=O)c1cccc(Cl)c1NC(=O)c1cc(C(F)(F)F)nn1-c1ncccc1Cl | 0.4 µg/mL (≈ 0.823 µM) | 0.1 µg/mL (≈ 0.206 µM) | – |
